Test results published in ChEMBL document CHEMBL1926607 (J Med Chem, 2011).

Legend:
[1] = target: T1, 5-hydroxytryptamine receptor 1A (Rattus norvegicus, UniProt P19327); assay: Displacement of [3H]-8-OH-DPAT from 5-HT1A receptor in Sprague-Dawley albinus rat cerebral cortex membranes after 15 mins; type: cell membranes, Membrane
T1 sequence (P19327 whole entry): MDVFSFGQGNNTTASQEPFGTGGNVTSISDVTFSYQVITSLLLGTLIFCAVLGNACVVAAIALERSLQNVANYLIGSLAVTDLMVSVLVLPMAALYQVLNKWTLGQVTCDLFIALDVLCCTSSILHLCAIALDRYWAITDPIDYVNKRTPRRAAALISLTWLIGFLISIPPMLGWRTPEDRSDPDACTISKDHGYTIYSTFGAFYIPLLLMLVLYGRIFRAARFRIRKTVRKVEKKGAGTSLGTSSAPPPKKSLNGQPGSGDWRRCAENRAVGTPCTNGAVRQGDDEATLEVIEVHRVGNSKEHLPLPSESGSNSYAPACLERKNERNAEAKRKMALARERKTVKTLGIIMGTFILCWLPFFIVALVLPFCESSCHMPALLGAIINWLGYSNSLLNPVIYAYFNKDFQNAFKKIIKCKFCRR

[2] = target: 5-hydroxytryptamine receptor 2A (Rattus norvegicus, UniProt P14842); assay: Displacement of [3H]ketanserin from 5HT2A receptor in Sprague-Dawley albinus rat frontal cortex membranes after 15 mins; type: cell membranes, Membrane
5-hydroxytryptamine receptor 2A, sequence (P14842 whole entry): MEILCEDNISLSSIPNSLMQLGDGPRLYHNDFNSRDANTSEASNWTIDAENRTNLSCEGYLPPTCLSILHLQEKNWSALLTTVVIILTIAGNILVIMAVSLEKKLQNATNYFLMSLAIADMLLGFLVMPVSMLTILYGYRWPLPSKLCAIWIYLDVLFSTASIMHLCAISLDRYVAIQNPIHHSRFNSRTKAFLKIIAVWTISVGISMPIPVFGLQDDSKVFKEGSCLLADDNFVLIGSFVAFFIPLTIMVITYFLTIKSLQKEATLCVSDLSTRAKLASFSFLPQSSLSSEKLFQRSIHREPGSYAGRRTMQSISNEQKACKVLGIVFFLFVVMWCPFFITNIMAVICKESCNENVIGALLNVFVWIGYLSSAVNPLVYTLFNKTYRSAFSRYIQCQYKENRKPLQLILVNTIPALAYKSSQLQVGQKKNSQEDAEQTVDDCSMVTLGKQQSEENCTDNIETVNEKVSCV
In short: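 Rat frontal cortex membranes (male Sprague–Dawley, 180–200 g). Nonspecific binding was set with 1 μM cinanserin.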

[3] = target: 5-hydroxytryptamine receptor 7 (Rattus norvegicus, UniProt P32305); assay: Displacement of [3H]-5-CT from 5HT7 receptor in Sprague-Dawley albinus rat hyphalamic membranes after 120 mins; type: cell membranes, Membrane
5-hydroxytryptamine receptor 7, sequence (P32305 whole entry): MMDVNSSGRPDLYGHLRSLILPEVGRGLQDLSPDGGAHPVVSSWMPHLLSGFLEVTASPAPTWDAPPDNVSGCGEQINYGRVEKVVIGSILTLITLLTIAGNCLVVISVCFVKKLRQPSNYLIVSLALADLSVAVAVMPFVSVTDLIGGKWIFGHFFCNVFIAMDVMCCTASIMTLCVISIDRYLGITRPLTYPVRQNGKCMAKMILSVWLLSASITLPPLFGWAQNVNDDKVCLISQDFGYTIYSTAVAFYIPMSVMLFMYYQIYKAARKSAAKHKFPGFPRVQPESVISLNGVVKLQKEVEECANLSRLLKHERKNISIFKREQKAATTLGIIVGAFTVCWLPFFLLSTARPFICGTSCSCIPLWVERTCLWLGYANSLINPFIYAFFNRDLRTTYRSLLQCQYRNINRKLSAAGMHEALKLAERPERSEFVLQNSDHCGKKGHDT

[4] = target: T2, Adrenergic receptor alpha-1 (Rattus norvegicus, UniProt P15823+P23944+P43140); assay: Displacement of [3H]prazosin from alpha1 adrenoceptor in Sprague-Dawley albinus rat cerebral cortex membranes after 30 mins; type: cell membranes, Membrane
T2 sequence (P15823 whole entry): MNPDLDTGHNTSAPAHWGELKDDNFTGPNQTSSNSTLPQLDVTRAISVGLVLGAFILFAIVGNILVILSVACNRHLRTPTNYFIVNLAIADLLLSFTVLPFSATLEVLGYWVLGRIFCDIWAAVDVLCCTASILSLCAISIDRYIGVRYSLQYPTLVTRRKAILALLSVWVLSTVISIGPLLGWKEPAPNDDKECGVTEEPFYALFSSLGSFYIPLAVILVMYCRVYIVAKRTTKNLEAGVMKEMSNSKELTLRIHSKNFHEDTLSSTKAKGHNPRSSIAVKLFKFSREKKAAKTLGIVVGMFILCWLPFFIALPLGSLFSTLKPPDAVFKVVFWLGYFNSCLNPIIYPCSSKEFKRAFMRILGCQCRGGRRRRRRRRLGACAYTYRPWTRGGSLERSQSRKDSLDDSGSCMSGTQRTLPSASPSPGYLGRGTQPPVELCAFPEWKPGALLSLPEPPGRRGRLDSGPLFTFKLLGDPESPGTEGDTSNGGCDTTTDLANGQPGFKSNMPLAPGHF
T2 sequence (P23944 whole entry): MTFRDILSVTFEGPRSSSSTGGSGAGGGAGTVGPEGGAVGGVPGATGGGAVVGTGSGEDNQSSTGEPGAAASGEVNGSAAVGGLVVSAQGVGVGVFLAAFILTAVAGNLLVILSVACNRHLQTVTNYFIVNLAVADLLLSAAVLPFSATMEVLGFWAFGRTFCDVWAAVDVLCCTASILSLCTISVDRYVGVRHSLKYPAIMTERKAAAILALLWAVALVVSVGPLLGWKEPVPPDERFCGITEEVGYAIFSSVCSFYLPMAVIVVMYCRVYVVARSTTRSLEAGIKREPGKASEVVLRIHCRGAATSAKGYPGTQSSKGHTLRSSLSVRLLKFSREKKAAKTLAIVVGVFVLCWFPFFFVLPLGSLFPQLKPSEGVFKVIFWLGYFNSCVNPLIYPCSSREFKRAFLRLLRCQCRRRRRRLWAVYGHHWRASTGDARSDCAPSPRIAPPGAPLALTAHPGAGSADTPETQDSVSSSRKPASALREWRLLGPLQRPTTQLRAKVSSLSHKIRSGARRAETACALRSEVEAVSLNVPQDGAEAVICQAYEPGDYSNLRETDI
T2 sequence (P43140 whole entry): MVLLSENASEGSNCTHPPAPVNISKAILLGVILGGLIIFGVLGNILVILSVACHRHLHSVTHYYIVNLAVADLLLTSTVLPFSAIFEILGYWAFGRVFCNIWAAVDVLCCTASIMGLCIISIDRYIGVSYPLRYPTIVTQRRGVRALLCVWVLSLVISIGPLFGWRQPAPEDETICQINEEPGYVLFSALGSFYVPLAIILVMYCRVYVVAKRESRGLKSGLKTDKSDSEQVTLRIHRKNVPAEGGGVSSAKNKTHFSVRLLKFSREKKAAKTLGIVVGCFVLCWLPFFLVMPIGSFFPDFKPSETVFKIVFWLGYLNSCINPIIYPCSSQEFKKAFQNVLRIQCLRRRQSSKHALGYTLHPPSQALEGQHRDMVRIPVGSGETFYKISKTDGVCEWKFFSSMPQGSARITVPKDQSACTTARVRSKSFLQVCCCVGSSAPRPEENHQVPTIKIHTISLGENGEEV
In short: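 Rat cerebral cortex membranes (about 250 μg protein; male Sprague–Dawley, 180–200 g) in 50 mM Tris-HCl with 10 mM MgCl2, pH 7.4. Incubation was 30 min at 25 °C with 0.2 nM [3H]prazosin and six competitor concentrations. Nonspecific binding was set with 10 μM phentolamine.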

D(2) dopamine receptor = D(2) dopamine receptor (Rattus norvegicus, UniProt P61169); assay: Displacement of [3H]spiperone from dopamine D2 receptor in Sprague-Dawley albinus rat striatal membranes after 15 mins; type: cell membranes, Membrane
D(2) dopamine receptor, sequence (P61169 whole entry): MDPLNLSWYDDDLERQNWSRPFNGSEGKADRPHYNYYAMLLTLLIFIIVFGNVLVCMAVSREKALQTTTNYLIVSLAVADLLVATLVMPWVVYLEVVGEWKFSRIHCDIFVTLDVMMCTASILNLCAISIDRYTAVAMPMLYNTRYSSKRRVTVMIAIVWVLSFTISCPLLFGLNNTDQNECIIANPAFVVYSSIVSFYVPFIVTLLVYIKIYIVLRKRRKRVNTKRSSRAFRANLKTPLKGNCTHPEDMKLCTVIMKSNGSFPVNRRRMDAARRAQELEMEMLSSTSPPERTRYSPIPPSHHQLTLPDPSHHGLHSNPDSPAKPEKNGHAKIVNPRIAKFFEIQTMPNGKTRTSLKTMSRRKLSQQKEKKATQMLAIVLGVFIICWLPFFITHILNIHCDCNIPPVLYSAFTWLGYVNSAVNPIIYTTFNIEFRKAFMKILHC

[5] = target: 5-hydroxytryptamine receptor 4 (Rattus norvegicus, UniProt Q62758); assay: Displacement of [3H]GR113808 from 5HT4 receptor in Sprague-Dawley albinus rat striatal membranes after 30 mins by scintillation counting; type: cell membranes, Membrane
5-hydroxytryptamine receptor 4, sequence (Q62758 whole entry): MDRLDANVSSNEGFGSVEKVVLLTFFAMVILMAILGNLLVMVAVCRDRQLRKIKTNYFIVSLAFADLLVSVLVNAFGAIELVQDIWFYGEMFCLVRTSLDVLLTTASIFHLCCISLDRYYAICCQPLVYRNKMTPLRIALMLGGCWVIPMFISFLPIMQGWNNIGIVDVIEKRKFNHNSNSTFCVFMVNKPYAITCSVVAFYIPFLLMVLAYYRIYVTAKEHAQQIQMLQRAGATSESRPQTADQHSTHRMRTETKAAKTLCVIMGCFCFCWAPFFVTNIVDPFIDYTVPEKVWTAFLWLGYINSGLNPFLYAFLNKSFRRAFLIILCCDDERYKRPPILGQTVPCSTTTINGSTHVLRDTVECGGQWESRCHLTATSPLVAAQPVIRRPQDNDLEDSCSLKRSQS

[6] = target: T3, 5-hydroxytryptamine receptor 3A (Rattus norvegicus, UniProt P35563); assay: Displacement of [3H]-LY278584 from 5HT3 receptor in Sprague-Dawley albinus rat cerebral cortex membranes after 30 mins; type: cell membranes, Membrane
T3 sequence (P35563 whole entry): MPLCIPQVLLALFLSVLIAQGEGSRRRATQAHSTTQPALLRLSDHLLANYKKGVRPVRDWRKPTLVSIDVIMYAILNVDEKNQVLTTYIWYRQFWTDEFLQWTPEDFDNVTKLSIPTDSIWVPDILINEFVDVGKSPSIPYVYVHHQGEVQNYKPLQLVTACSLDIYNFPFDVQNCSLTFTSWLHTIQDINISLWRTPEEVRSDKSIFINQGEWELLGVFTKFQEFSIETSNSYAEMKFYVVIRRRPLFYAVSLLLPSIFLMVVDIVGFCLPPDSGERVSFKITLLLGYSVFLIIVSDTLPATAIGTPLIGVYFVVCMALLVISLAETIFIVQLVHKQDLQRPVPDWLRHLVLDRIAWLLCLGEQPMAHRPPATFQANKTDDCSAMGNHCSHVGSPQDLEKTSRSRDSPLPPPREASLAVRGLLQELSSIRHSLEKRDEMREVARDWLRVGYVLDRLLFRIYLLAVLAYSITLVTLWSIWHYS

[7] = target: T4, 5-hydroxytryptamine receptor 1A (Homo sapiens, UniProt P08908); assay: Agonist activity at human 5HT1A receptor expressed in human HeLa cells assessed as inhibition of forskolin-stimulated cAMP production […] measured after 2 hrs by RIA; type: functional, cell-based
T4 sequence (P08908 whole entry): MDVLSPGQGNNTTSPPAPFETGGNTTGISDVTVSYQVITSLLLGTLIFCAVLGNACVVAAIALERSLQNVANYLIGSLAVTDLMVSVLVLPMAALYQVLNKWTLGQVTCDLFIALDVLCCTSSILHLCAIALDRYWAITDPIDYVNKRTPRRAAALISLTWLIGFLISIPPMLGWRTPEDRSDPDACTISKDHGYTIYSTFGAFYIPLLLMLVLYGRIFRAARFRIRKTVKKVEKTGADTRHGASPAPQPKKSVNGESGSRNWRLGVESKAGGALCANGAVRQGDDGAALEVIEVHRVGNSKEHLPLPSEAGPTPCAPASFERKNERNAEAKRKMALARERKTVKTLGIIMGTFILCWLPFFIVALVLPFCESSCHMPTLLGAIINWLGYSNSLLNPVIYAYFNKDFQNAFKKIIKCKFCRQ
In short: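 HeLa cells stably expressing the h5-HT1AR, grown in DMEM with 2 mM glutamine, 1 mM pyruvate and 10% heat-inactivated FCS, and used after 2–3 days at about 7.5 × 10^4 cells/well. After a PBS wash, cells were incubated 10 min in PBS with 0.5 mM isobutylmethylxanthine and 10 μM forskolin, with or without compound. The reaction was stopped with ice-cold ethanol, extracted 2 h and lyophilized; cAMP was measured by RIA.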

[8] = target: T5, 5-hydroxytryptamine receptor 1A (Homo sapiens) (UniProt P08908); assay: Agonist activity at human 5HT1A receptor expressed in human HeLa cells assessed as inhibition of forskolin-stimulated cAMP production pretreated 20 mins before forskolin challenge measured after 2 hrs by RIA relative to control; type: functional, cell-based
T5 sequence (whole entry): T4 sequence (P08908 whole entry)

O=C1C2CCCN2C(=O)N1Cc1ccc(CNCC2CCc3ccccc3O2)cc1 (stereo not drawn) gave a Ki [1] of 28 nM and a Ki [2] of over 1000 nM.

Work on O=C1C2CCCN2C(=O)N1CCCCNCc1ccccc1 (stereo not drawn) yielded a Ki [1] of over 1000 nM.

O=C1C2CCCN2C(=O)N1Cc1cccc(CNCC2CCc3ccccc3O2)c1 (stereo not drawn) showed a Ki [2] of over 1000 nM.

Cl.O=C1C2CCCCN2C(=O)CN1CCCCNCC1CCc2ccccc2O1 (stereo not drawn) was tested, and the Ki [3] was over 1000 nM, the Ki [1] was 34 nM and the Ki [4] was 67 nM. For the same compound, the Ki (D(2) dopamine receptor) was over 1000 nM, the Ki [5] was over 1000 nM and the Ki [6] was over 1000 nM. For the same compound, the Ki [2] was over 1000 nM.

O=C1C2CCCN2C(=O)N1CCCCCNCC1CCc2ccccc2O1 (stereo not drawn) was tested, and the Ki [1] was 12.9 nM, the EC50 [7] was 157 nM and the Emax [8] was 92.5%. For the same compound, the Ki [2] was over 1000 nM.

With O=C1CSC(=O)N1CCCCCNCC1CCc2ccccc2O1 (stereo not drawn) the EC50 [7] was 34.2 nM, the Emax [8] was 94.8% and the Ki [2] was over 1000 nM.

O=C1C2CCCN2C(=O)N1CC#CCNCC1CCc2ccccc2O1 (stereo not drawn) was tested, and the Ki [1] was over 1000 nM.

With Cl.O=C1C2CCCN2C(=O)N1CCCCNCCc1cccc2ccccc12 (stereo not drawn) the Ki [3] was over 1000 nM, the Ki [4] was over 1000 nM and the Ki (D(2) dopamine receptor) was over 1000 nM. It also gave a Ki [5] of over 1000 nM, a Ki [6] of over 1000 nM and a Ki [2] of over 1000 nM.

Compound Cl.O=C1C2CCCN2C(=O)N1CCCCNCCc1ccc2ccccc2c1 (stereo not drawn) has a Ki [4] of 99 nM, a Ki (D(2) dopamine receptor) of over 1000 nM and a Ki [6] of over 1000 nM.

In the case of O=C1C2CCCN2C(=O)N1CCCCNCc1ccco1 (stereo not drawn), the Ki [1] is reported as over 1000 nM.

In the case of O=C1C2CCCN2C(=O)N1CCCCNCc1cccc2ccccc12 (stereo not drawn), the Ki [1] is reported as over 1000 nM.

O=C1CSC(=O)N1CCCCCCCCNCC1CCc2ccccc2O1 (stereo not drawn) gave an EC50 [7] of 25.9 nM, an Emax [8] of 88.6% and a Ki [2] of over 1000 nM.

O=C1C2CCCN2C(=O)N1CCCCNCCc1ccco1 (stereo not drawn) gave a Ki [1] of over 1000 nM.

In the case of O=C1CSC(=O)N1CCCCNCC1CCc2ccccc2O1 (stereo not drawn), the Ki [1] is reported as 15.1 nM, the Emax [8] is reported as 89.6% and the Ki [2] is reported as over 1000 nM.

In the case of O=C1C2CCCN2C(=O)N1CCCCNCCc1cccs1 (stereo not drawn), the Ki [1] is reported as over 1000 nM.
